Drawing on ChEMBL document CHEMBL3351942, “Rexinoids isolated from Sophora tonkinensis with a gene expression profile distinct from the synthetic rexinoid bexarotene” (J Nat Prod, 2014), this text covers Activity for one compound.

Calls of active or inactive are those of the source. The calls are words filed in the database; no cut-off is given here.

One test deals with 3T3-L1. Nature of the test: Activation of PPARgamma/RXR heterodimer in mouse 3T3-L1 cell assessed as induction of adipogenesis at 10 uM after 6 days by Oil red O-staining. Type of test: cell-based. The method in brief: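 3T3-L1 cells grown to confluence, 2 days later induced 48 h with 10% FBS, 5 μg/mL insulin, 0.25 μM dexamethasone, 0.5 mM IBMX, then 48 h insulin-only medium; compounds in DMSO added to postdifferentiation medium for 4 days. Formalin-fixed (10%, 1 h, RT), stained with Oil red O, washed, visualized.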

Test [1] can be described thus: Activation of LXR in mouse C2C12 cells assessed as induction of FAS mRNA expression at 10 uM after 24 hrs in presence of T0901317 by quantitative RT-PCR analysis. The format is cell-based. The method, boiled down:
(§1)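 C2C12 myoblasts grown in DMEM/10% FBS, differentiated at confluence in 2% horse serum, medium changed every other day for 5 days; myotubes treated 24 h with or without T0901317 (1 μM). Total RNA, DNase-treated, oligo(dT) RT from 0.5 μg, SYBR green qPCR; normalized to β-actin (delta-delta Ct), fold over vehicle; mean ± SD of four determinants, one of two experiments.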

The target in test [2] is T1, Retinoic acid receptor alpha (Homo sapiens) (UniProt P10276).
T1 sequence (whole entry): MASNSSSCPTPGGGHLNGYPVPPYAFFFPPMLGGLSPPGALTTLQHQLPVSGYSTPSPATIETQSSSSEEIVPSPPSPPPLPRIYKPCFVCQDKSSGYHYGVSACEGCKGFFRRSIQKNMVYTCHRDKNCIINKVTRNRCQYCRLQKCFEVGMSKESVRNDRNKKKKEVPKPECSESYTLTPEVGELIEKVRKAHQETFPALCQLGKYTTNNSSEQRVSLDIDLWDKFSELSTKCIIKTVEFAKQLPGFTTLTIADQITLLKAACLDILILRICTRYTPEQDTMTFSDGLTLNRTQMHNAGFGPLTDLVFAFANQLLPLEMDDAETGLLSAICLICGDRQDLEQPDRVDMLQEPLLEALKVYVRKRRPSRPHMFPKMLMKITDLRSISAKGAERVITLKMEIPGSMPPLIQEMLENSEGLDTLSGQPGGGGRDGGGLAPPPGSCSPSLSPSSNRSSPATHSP
Description: Activation of human RAR-alpha expressed in HEK293 cells coexpressing with tk-betaRE-Luc after 24 hrs by luciferase reporter gene assay. Type of test: cell-based. The method in brief:
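Calcium phosphate transfection of HEK293 cells with 30 ng pCMX-hRAR-α, 120 ng tk-βRE-Luc and 30 ng pCMX-β-gal plus carrier pUC18 (600 ng DNA per well). Cells were washed 8 h later and incubated with compound in 10% FBS medium. Luciferase was normalized to β-galactosidase; triplicate or quadruplicate, representative of three experiments.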

The target in test [3] is T2, Peroxisome proliferator-activated receptor delta (Homo sapiens) (UniProt Q03181).
T2 sequence (whole entry): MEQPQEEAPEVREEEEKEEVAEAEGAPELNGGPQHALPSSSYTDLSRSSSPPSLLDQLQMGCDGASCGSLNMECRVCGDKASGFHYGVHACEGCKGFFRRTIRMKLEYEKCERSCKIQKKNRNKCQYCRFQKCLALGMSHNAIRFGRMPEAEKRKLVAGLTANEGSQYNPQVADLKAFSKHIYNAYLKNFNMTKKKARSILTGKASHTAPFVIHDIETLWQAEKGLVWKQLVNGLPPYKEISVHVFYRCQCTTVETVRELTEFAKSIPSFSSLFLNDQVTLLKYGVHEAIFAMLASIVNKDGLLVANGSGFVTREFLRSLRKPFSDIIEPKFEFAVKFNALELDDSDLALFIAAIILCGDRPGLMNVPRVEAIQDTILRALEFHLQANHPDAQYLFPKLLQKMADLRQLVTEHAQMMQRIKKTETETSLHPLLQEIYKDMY
Description: Activation of PPARdelta (unknown origin) by receptor-CBP cofactor complex formation assay. The method in brief:
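Cell-free cofactor recruitment ELISA: ligand-dependent binding of PPAR isotypes to CBP, detected by HRP-conjugated anti-PPAR antibody at OD450. Full agonists GW7647 (α), GW1929 (γ), GW501516 (δ) define 100%, vehicle 0%; efficacy as maximum B/Bmax% and potency as EC50.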

The nature of test [4]: Activation of LXR in mouse C2C12 cells assessed as induction of ABCA1 mRNA expression at 10 uM after 24 hrs by quantitative RT-PCR analysis. The format is cell-based. The method, boiled down:
as §1

On to `CC(C)=CCc1cc([C@@H]2CC(=O)c3ccc(O)c(CC=C(C)C)c3O2)cc2c1OC(C(C)(C)O)C2` (stereo not given in full), for which the outcome (in the test on 3T3-L1; in test [4]) was Active. Besides, the outcome in test [1], in test [2] and in test [3] was inactive.
